Source: BindingDB's records for doi:10.1016/j.bmc.2011.08.039 (Ludwig-Maximilians-University Munich, 2011)

What was measured:
[1] = biological target: T1, Sodium- and chloride-dependent GABA transporter 3 (Mus musculus, UniProt P31650); assay: Inhibition of mouse GAT3-mediated [3H]GABA uptake expressed in human HEK cells
T1 sequence (P31650 whole entry): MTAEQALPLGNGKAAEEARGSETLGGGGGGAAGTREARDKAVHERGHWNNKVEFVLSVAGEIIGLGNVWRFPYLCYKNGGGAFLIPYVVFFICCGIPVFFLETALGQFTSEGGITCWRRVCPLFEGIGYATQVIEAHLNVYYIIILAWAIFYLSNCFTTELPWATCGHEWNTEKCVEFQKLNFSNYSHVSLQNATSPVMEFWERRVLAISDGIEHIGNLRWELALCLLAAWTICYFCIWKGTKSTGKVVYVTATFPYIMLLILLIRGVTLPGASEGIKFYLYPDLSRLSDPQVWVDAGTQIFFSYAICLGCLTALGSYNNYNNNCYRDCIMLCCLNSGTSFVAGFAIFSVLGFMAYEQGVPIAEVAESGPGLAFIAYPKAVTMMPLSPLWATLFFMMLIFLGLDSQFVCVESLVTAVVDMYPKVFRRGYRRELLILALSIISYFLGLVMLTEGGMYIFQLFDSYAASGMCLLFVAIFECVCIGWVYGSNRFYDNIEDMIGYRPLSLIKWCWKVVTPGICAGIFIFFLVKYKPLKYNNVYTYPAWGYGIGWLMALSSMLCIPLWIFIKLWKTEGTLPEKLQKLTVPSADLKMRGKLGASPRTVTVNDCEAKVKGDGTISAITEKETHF
Outline: (§1)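 Specific [3H]GABA uptake was measured at the murine transporter subtype, and results are given as pIC50 ± SEM from three independent experiments, each run in triplicate.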

[2] = biological target: T2, Sodium- and chloride-dependent GABA transporter 2 (Mus musculus, UniProt P31649); assay: Inhibition of mouse GAT2-mediated [3H]GABA uptake expressed in human HEK cells; outline: as §1
T2 sequence (P31649 whole entry): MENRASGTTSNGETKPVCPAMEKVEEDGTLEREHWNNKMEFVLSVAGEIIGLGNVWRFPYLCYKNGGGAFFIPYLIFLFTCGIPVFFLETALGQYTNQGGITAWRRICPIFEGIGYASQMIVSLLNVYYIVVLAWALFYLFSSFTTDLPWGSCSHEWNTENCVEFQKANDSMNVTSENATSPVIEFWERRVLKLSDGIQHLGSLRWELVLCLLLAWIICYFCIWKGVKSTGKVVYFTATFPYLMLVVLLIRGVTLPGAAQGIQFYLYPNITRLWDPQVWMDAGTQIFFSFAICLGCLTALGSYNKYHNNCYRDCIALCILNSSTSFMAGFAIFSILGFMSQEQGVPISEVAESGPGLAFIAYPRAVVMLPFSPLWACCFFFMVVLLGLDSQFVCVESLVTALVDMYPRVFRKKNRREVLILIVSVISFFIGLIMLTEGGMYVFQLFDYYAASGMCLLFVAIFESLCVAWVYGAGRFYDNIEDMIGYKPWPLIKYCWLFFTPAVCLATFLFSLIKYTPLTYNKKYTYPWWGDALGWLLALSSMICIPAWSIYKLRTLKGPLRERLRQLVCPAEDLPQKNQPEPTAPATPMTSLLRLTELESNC

[3] = Inhibition of mouse GAT2-mediated [3H]GABA uptake expressed in BHK cells
[4] = Inhibition of mouse GAT3-mediated [3H]GABA uptake expressed in BHK cells

SMILES | IC50 [1] | IC50 [2] | IC50 [3] | IC50 [4]
C(CCNCc1nnnn1C1CCCCC1)=C(c1ccccc1)c1ccccc1 | 21.4 µM |  |  | 
COc1ccccc1C1(O)CCN(CCCn2c3ccccc3c3ccccc32)CC1 | 11.7 µM | 8.13 µM | 1.41 µM | 40.7 µM
c1ccc(C(NCc2nnnn2C2CCCCC2)c2ccccc2)cc1 | 24.5 µM |  |  | 
CC(C)(C)CC(C)(C)n1nnnc1CNC(c1ccccc1)c1ccccc1 | 60.3 µM |  |  | 
CC(C)(C)CC(C)(C)n1nnnc1CNCC=C(c1ccccc1)c1ccccc1 | 22.9 µM | 10.2 µM |  | 
C(CNCc1nnnn1C1CCCCC1)=C(c1ccccc1)c1ccccc1 | 18.2 µM | 24.5 µM |  | 
CC(C)(C)CC(C)(C)n1nnnc1CNCCC=C(c1ccccc1)c1ccccc1 | 12.3 µM |  |  | 

The next lines start with results.

IC50 [1] | IC50 [2] | SMILES | IC50 [3] | IC50 [4]
40.7 µM | 15.5 µM | c1ccc(Cn2nnnc2CNCCCC(c2ccccc2)c2ccccc2)cc1 |  | 
12.9 µM | 16.6 µM | CC(C)(C)CC(C)(C)n1nnnc1CNCCCC(c1ccccc1)c1ccccc1 |  | 
17.4 µM | 21.9 µM | c1ccc(C(CCCNCc2nnnn2C2CCCCC2)c2ccccc2)cc1 |  | 
44.7 µM |  | c1ccc(Cn2nnnc2CNCC(c2ccccc2)c2ccccc2)cc1 |  | 
16.2 µM |  | c1ccc(Cn2nnnc2CNC(c2ccccc2)c2ccccc2)cc1 |  | 
34.7 µM | 24.5 µM | C(CNCc1nnnn1Cc1ccccc1)=C(c1ccccc1)c1ccccc1 |  | 
8.13 µM |  | CC(C)(C)CC(C)(C)n1nnnc1CNCCC(c1ccccc1)c1ccccc1 |  | 
